These results are taken from article PMC9064050 (RSC Advances, 2019).

One assay concerns Shigella flexneri. As to the kind of experiment: Kirby–Bauer agar disc diffusion. The following applies: for inhibition%: E = (−)Shigella flexneri, eqn (20); for zone of inhibition at 100 µM: Shigella flexneri, read-out: diameter of clear zone inhibition. Format: cell-based. Summed up:
(§1)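 Kirby–Bauer disc diffusion on Mueller–Hinton agar (pH 7.2, autoclaved 121 °C for 15 min, ~4 mm deep, held 2–8 °C for 24 h). Plates spread with 24 h cultures. 6 mm discs loaded with 20 μL of 100 μM test compound. Bacteria incubated at 37 °C for 48 h; fungi at 22 °C for 7 days. Clear-zone diameter measured by ruler; % inhibition by eqn (20) against 6 mm control.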
Background: In agar diffusion tests the substance spreads into inoculated agar from a disc or well.

A further assay concerns Bacillus cereus. As to the kind of experiment: Kirby–Bauer agar disc diffusion. The format is cell-based. The following applies: for zone of inhibition at 100 µM: Bacillus cereus, read-out: diameter of clear zone inhibition; for inhibition%: G = (+)Bacillus cereus, eqn (20). Summed up:
as §1

The subject of another assay is Escherichia coli. Nature of the assay: Kirby–Bauer agar disc diffusion. Format: cell-based. The following applies: for inhibition%: A = (−) Escherichia coli, from zone diameter, eqn (20); for zone of inhibition at 100 µM: Escherichia coli, read-out: diameter of clear zone inhibition. Summed up: as §1
The subject of another assay is Pseudomonas aeruginosa. Nature of the assay: Kirby–Bauer agar disc diffusion. The settings on record: for inhibition%: D = (−)Pseudomonas aeruginosa, eqn (20); for zone of inhibition at 100 µM: Pseudomonas aeruginosa, read-out: diameter of clear zone inhibition. The format is cell-based. Summed up:
as §1

The next assay concerns Staphylococcus aureus. As to the kind of experiment: Kirby–Bauer agar disc diffusion. Format: cell-based. The settings on record: for inhibition%: F = (+)Staphylococcus aureus, eqn (20); for zone of inhibition at 100 µM: Staphylococcus aureus, read-out: diameter of clear zone inhibition. In short, it runs like this:
as §1

Assay [1] deals with Chromobacterium violaceum. Nature of the assay: Kirby–Bauer agar disc diffusion. Format: cell-based. The settings on record: for inhibition%: C = (−)Chromobacterium violaceum, eqn (20); for zone of inhibition at 100 µM: Chromobacterium violaceum, read-out: diameter of clear zone inhibition. In short, it runs like this:
as §1

In assay [2] the test system is Salmonella enteric serovar typhi. As to the kind of experiment: Kirby–Bauer agar disc diffusion. Format: cell-based. The settings on record: for inhibition%: B = (−)Salmonella enteric serovar typhi, eqn (20); for zone of inhibition at 100 µM: Salmonella, TYPHI, read-out: diameter of clear zone inhibition. In short, it runs like this:
as §1

The subject of another assay is Candida albicans. As to the kind of experiment: Kirby–Bauer agar disc diffusion. Format: cell-based. The settings on record: for zone of inhibition at 100 µM: Candida albicans, read-out: diameter of clear zone inhibition; for inhibition%: I = Candida albicans, eqn (20). In short, it runs like this:
as §1

Another assay relates to Aspergillus niger. Nature of the assay: Kirby–Bauer agar disc diffusion. The settings on record: for zone of inhibition at 100 µM: Aspergillus niger, read-out: diameter of clear zone inhibition; for inhibition%: H = Aspergillus niger, eqn (20). Format: cell-based. In short, it runs like this: as §1
Another assay concerns Mucor indicus. As to the kind of experiment: Kirby–Bauer agar disc diffusion. The format is cell-based. The settings on record: for inhibition%: J = Mucor indicus, eqn (20); for zone of inhibition at 100 µM: Mucor indicus, read-out: diameter of clear zone inhibition. In short, it runs like this: as §1
Assay [3] can be described thus: Superoxide scavenging assay. Summed up: (§2)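 Absorbance read at 517 nm (DPPH), 230 nm (hydroxyl), 590 nm (superoxide), 546 nm (nitric oxide) and 700 nm (FRAP). FRAP measures the rise in absorbance from Fe3+→Fe2+ reduction with ferricyanide. IC50 taken from % inhibition vs concentration plots.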
Assay [4] is described as follows: Ferric reducing antioxidant power. In short, it runs like this:
as §2

Assay [5] in a line: DPPH radical scavenging assay. Summed up: as §2
Assay [6] is described as follows: Hydroxyl radical scavenging assay. Summed up:
as §2

Assay [7] in a line: Nitric oxide scavenging assay. Summed up:
as §2

Another assay concerns human lung cancer (A549). Nature of the assay: In vitro anticancer MTT assay. The format is cell-based. The following applies: 50% cell death following 72 h exposure. In short, it runs like this: (§3)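 MTT viability: cells seeded at 1 × 10^5 per well and incubated 24 h at 37 °C, 5% CO2. Treated with test compound at 10–100 μg mL−1 (from DMSO). Medium removed, wells PBS-washed, RPMI-1640 plus MTT (5 mg mL−1 solution) added for 4 h at 37 °C. Formazan dissolved in DMSO, read at 570 nm. Triplicate wells; IC50 from % viability; cisplatin as reference.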
A general note: Tetrazolium assays rely on reduction of a dye to a coloured formazan, in cell work by metabolically active cells.

The test system of assay [8] is normal human dermal fibroblast (NHDF). As to the kind of experiment: MTT assay on normal cells. The following applies: normal cell line; 50% cell death following 72 h exposure. The format is cell-based. Summed up: as §3
The subject of another assay is breast (MCF-7). As to the kind of experiment: In vitro anticancer MTT assay. Format: cell-based, human. The settings on record: 50% cell death following 72 h exposure. In short, it runs like this: as §3
The next assay concerns liver cancer (HepG2). Nature of the assay: In vitro anticancer MTT assay. The format is cell-based, human. The following applies: 50% cell death following 72 h exposure. Summed up:
as §3

The subject of the next assay is EB–DNA. The settings on record: at the concentration of 50 μM EB; cited from earlier work.

One may read the zone of inhibition as the extent of the growth-free halo in a diffusion test. As for `NCC[C@H](O)C(=O)N[C@@H]1C[C@H](N)[C@@H](O[C@H]2O[C@H](CN)[C@@H](O)[C@H](O)[C@H]2O)[C@H](O)[C@H]1O[C@H]1O[C@H](CO)[C@@H](O)[C@H](N)[C@H]1O` [Amikacin, amikacin], the inhibition% was 70% in the assay on Shigella flexneri; 70% in the assay with Bacillus cereus; 73% in the assay on Escherichia coli; 70% with Pseudomonas aeruginosa; 70% in the assay with Staphylococcus aureus; 75% in assay [1]. For the same compound, in assay [2], the inhibition% was found to be 73%. The zone of inhibition at 100 µM in the assay on Shigella flexneri turned out to be 20 mm; with Bacillus cereus, 20 mm; with Escherichia coli it was 22 mm; in the assay with Pseudomonas aeruginosa it was 20 mm; in the assay on Staphylococcus aureus it was 20 mm; in assay [1], 24 mm. The zone of inhibition at 100 µM in assay [2] amounted to 22 mm.
As to `C[C@@H]1[C@H](O)[C@@H](C)/C=C/C=C/C=C/C=C/C=C/C=C/C=C/[C@H](O[C@@H]2O[C@H](C)[C@@H](O)[C@H](N)[C@@H]2O)C[C@@H]2O[C@](O)(C[C@@H](O)C[C@@H](O)[C@H](O)CC[C@@H](O)C[C@@H](O)CC(=O)O[C@H]1C)C[C@H](O)[C@H]2C(=O)O` [Amphotericin B, amphotericin B], the figures for the zone of inhibition at 100 µM with Candida albicans, in the assay with Aspergillus niger and with Mucor indicus were 17 mm, 15 mm and 17 mm, respectively. Besides, the inhibition% with Candida albicans turned out to be 65%; with Aspergillus niger it was 60%; in the assay with Mucor indicus, 65%.
The term IC50 denotes the concentration that gives 50% inhibition. As to `O=C1O[C@H]([C@@H](O)CO)C(O)=C1O` [Ascorbic acid, ascorbic acid], the “% Inhibition, superoxide” value in assay [3] (240 µM, 590 nm) is given as 84.85%. For the same compound, the concentration for half-maximal inhibition (IC50) amounted to 120 µM in [3] (read-out: IC50, superoxide); 160 µM in assay [4] (read-out: IC50, ferric reducing power); 80 µM in assay [5] (read-out: IC50, DPPH); 160 µM in assay [6] (read-out: IC50, hydroxyl radical); 200 µM in [7] (read-out: IC50, nitric oxide). In addition, in assay [4] (240 µM, 700 nm), the “% Inhibition, ferric reducing power” value was found to be 88.67%. Moreover, in assay [5] (240 µM, 517 nm), the “% Inhibition, DPPH” value is given as 82.75%. Moreover, the “% Inhibition, hydroxyl radical” value in assay [6] (240 µM, 230 nm) is 78.83%. For the same compound, the “% Inhibition, nitric oxide” value in assay [7] (240 µM, 546 nm) worked out at 72.73%.
Take `N.N.[Cl][Pt][Cl]` [Cisplatin, cisplatin]: the “IC50 A549” value with human lung cancer (A549) was found to be 09.62 µg/mL. Also, the “IC50 NHDF” value in assay [8] amounted to 08.08 µg/mL. Besides, the “IC50 MCF-7” value in the assay with breast (MCF-7) came to 06.11 µg/mL. The “IC50 HepG2” value with liver cancer (HepG2) came to 06.94 µg/mL.
Consider `CC[n+]1c(-c2ccccc2)c2cc(N)ccc2c2ccc(N)cc21` [EB, ethidium bromide], for which, in the assay on EB–DNA, the “KEB (binding constant of EB to DNA)” value is on record as 10^7 M^−1.
For the compound `CC(=O)N1CCN(c2ccc(OCC3COC(Cn4ccnc4)(c4ccc(Cl)cc4Cl)O3)cc2)CC1` (stereo not shown) [Ketokonazole, ketokonazole], the zone of inhibition at 100 µM is 18 mm with Candida albicans, 16 mm in the assay on Aspergillus niger and 18 mm in the assay on Mucor indicus. For the same compound, the inhibition% in the assay on Candida albicans came out at 67%; in the assay with Aspergillus niger it was 63%; with Mucor indicus, 67%.
As to `[H]/N=C(/N)N[C@H]1[C@H](O)[C@@H](O)[C@H](O[C@@H]2O[C@@H](C)[C@](O)(C=O)[C@H]2O[C@@H]2O[C@@H](CO)[C@H](O)[C@@H](O)[C@@H]2NC)[C@@H](N/C(N)=N\[H])[C@@H]1O` [Streptomycin, streptomycin], the inhibition% in the assay with Shigella flexneri came to 76%; with Bacillus cereus, 71%; in the assay with Escherichia coli, 75%; in the assay on Pseudomonas aeruginosa, 71%; in the assay with Staphylococcus aureus, 71%; in assay [1], 75%. For the same compound, the inhibition% in assay [2] turned out to be 77%. Besides, the zone of inhibition at 100 µM was 25 mm with Shigella flexneri; 21 mm in the assay with Bacillus cereus; 24 mm with Escherichia coli; 21 mm in the assay with Pseudomonas aeruginosa; 21 mm in the assay on Staphylococcus aureus; 24 mm in assay [1]. In assay [2], the zone of inhibition at 100 µM stood at 26 mm.
